Experimental findings from ChEMBL document CHEMBL1153792, “Synthesis, characterization and evaluation of antibacterial activity of some thiazolo[3,2-b][1,2,4]triazole incorporating diphenylsulfone moieties” (2009) are described below.

SMILES strings stand for the structures. Converted amounts (≈) assume the structure as drawn.

Holding throughout (assay type): functional
The subject of one experiment is Acinetobacter baumannii. The experiment can be described thus: Antimicrobial activity against Acinetobacter baumannii ATCC 19606 after 18 to 24 hrs by liquid broth method. In outline:
(§1)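 Serial twofold dilution in Mueller–Hinton broth in 96-well format. Compounds were dissolved in DMSO and tested at final levels of 1024, 512, 256, 128, 64, 32, 16, 8, 4 and 2. Inoculum was a 0.5 McFarland suspension. Plates were incubated at 37 °C for 18–24 h. MIC was read by eye as the lowest concentration clearly inhibiting growth.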

The next experiment has as its system Citrobacter freundii. Description: Antimicrobial activity against Citrobacter freundii ATCC 8090 after 18 to 24 hrs by liquid broth method. In outline:
as §1

Another experiment relates to Escherichia coli. Description: Antimicrobial activity against Escherichia coli ATCC 11775 after 18 to 24 hrs by liquid broth method. In outline: as §1
The next experiment relates to Pseudomonas aeruginosa. Description: Antimicrobial activity against Pseudomonas aeruginosa ATCC 9027 after 18 to 24 hrs by liquid broth method. In outline: as §1
Another experiment relates to Enterococcus faecalis. The experiment can be described thus: Antimicrobial activity against Enterococcus faecalis ATCC 19433 after 18 to 24 hrs by liquid broth method. In outline: as §1
The subject of a further experiment is Staphylococcus aureus. The experiment can be described thus: Antimicrobial activity against Staphylococcus aureus ATCC 12600 after 18 to 24 hrs by liquid broth method. In outline: as §1
Experiment [1] deals with Staphylococcus epidermidis. Description: Antimicrobial activity against Staphylococcus epidermidis ATCC 14990 after 18 to 24 hrs by liquid broth method. In outline: as §1
Another experiment relates to Bacillus cereus. The experiment can be described thus: Antimicrobial activity against Bacillus cereus ATCC 14579 after 18 to 24 hrs by liquid broth method. In outline:
as §1

In the case of `O=C(CSc1nnc(-c2ccc(S(=O)(=O)c3ccc(Cl)cc3)cc2)[nH]1)c1ccc(Br)cc1`, the minimum inhibitory concentration (MIC) is 64 µg/mL (≈ 117 µM) in the experiment with Acinetobacter baumannii; 128 µg/mL (≈ 233 µM) in the experiment on Citrobacter freundii; 64 µg/mL (≈ 117 µM) against Escherichia coli; 64 µg/mL (≈ 117 µM) against Pseudomonas aeruginosa; 256 µg/mL (≈ 466 µM) with Enterococcus faecalis; 64 µg/mL (≈ 117 µM) in the experiment on Staphylococcus aureus. The MIC (in experiment [1]; against Bacillus cereus) was 64 µg/mL (≈ 117 µM) each time.

Consider `O=C(CSc1nnc(-c2ccc(S(=O)(=O)c3ccc(Br)cc3)cc2)[nH]1)c1ccc(Br)cc1`, for which the MIC stood at 64 µg/mL (≈ 108 µM) in the experiment with Acinetobacter baumannii; 128 µg/mL (≈ 216 µM) in the experiment on Citrobacter freundii; 64 µg/mL (≈ 108 µM) against Escherichia coli; 128 µg/mL (≈ 216 µM) in the experiment on Pseudomonas aeruginosa; 128 µg/mL (≈ 216 µM) with Enterococcus faecalis; 128 µg/mL (≈ 216 µM) against Staphylococcus aureus. The figures for the MIC (in experiment [1]; in the experiment on Bacillus cereus) were 64 µg/mL (≈ 108 µM) and 256 µg/mL (≈ 431 µM), respectively.

With `O=S(=O)(c1ccc(Cl)cc1)c1ccc(-c2nnc(S)[nH]2)cc1`, the MIC is 256 µg/mL (≈ 728 µM) against Acinetobacter baumannii; over 1020 µg/mL against Citrobacter freundii; 1020 µg/mL (≈ 2910 µM) in the experiment on Escherichia coli; 1020 µg/mL (≈ 2910 µM) against Pseudomonas aeruginosa; over 1020 µg/mL against Enterococcus faecalis; 1020 µg/mL (≈ 2910 µM) in the experiment with Staphylococcus aureus. Further, the MIC (in experiment [1]; against Bacillus cereus) was 1020 µg/mL (≈ 2910 µM) throughout.

On to `O=S(=O)(c1ccc(Cl)cc1)c1ccc(-c2nc3scc(-c4ccccc4)n3n2)cc1`, for which the MIC was 512 µg/mL (≈ 1130 µM) against Acinetobacter baumannii; over 1020 µg/mL in the experiment with Citrobacter freundii; 1020 µg/mL (≈ 2270 µM) with Escherichia coli; over 1020 µg/mL with Pseudomonas aeruginosa; over 1020 µg/mL in the experiment with Enterococcus faecalis; over 1020 µg/mL in the experiment on Staphylococcus aureus. In addition, the MIC (in experiment [1]; against Bacillus cereus) was over 1020 µg/mL throughout.

`CC1(C)S[C@@H]2[C@H](NC(=O)[C@H](N)c3ccccc3)C(=O)N2[C@H]1C(=O)O` [AMPICILLIN]: the MIC in the experiment on Citrobacter freundii was 2 µg/mL (≈ 5.72 µM); against Enterococcus faecalis, 0.5 µg/mL (≈ 1.43 µM); with Staphylococcus aureus, 0.5 µg/mL (≈ 1.43 µM); in experiment [1], 0.064 µg/mL (≈ 0.183 µM).

For `CN(C)[C@@H]1C(O)=C(C(N)=O)C(=O)[C@@]2(O)C(O)=C3C(=O)c4c(O)cccc4[C@@](C)(O)[C@H]3C[C@@H]12` [TETRACYCLINE], the MIC was 1.5 µg/mL (≈ 3.38 µM) against Acinetobacter baumannii; 1 µg/mL (≈ 2.25 µM) in the experiment on Citrobacter freundii; 1.5 µg/mL (≈ 3.38 µM) against Escherichia coli; 12 µg/mL (≈ 27 µM) in the experiment on Pseudomonas aeruginosa; 32 µg/mL (≈ 72 µM) against Enterococcus faecalis; 0.19 µg/mL (≈ 0.428 µM) in the experiment with Staphylococcus aureus. Further, the MIC amounted to 24 µg/mL (≈ 54 µM) in experiment [1] and 0.094 µg/mL (≈ 0.212 µM) against Bacillus cereus.

As to `O=S(=O)(c1ccc(Cl)cc1)c1ccc(-c2nc3scc(-c4ccc(Br)cc4)n3n2)cc1`, the MIC against Acinetobacter baumannii is 128 µg/mL (≈ 241 µM); in the experiment on Citrobacter freundii, over 1020 µg/mL; in the experiment with Escherichia coli, over 1020 µg/mL; in the experiment with Pseudomonas aeruginosa, over 1020 µg/mL; in the experiment with Enterococcus faecalis, over 1020 µg/mL; against Staphylococcus aureus it was 512 µg/mL (≈ 964 µM). The MIC (in experiment [1]; against Bacillus cereus) was over 1020 µg/mL in each case.

Regarding `O=S(=O)(c1ccccc1)c1ccc(-c2nc3scc(-c4ccccc4)n3n2)cc1`, the MIC in the experiment on Acinetobacter baumannii is 64 µg/mL (≈ 153 µM); in the experiment with Citrobacter freundii, 128 µg/mL (≈ 307 µM); against Escherichia coli, 64 µg/mL (≈ 153 µM); against Pseudomonas aeruginosa it was 128 µg/mL (≈ 307 µM); against Enterococcus faecalis, 512 µg/mL (≈ 1230 µM); in the experiment with Staphylococcus aureus it was 128 µg/mL (≈ 307 µM). Further, the MIC is 64 µg/mL (≈ 153 µM) in experiment [1] and 512 µg/mL (≈ 1230 µM) with Bacillus cereus.

As to `O=C(CSc1nnc(-c2ccc(S(=O)(=O)c3ccccc3)cc2)[nH]1)c1ccccc1`, the MIC in the experiment with Acinetobacter baumannii was found to be 64 µg/mL (≈ 147 µM); in the experiment with Citrobacter freundii, 128 µg/mL (≈ 294 µM); against Escherichia coli, 64 µg/mL (≈ 147 µM); in the experiment on Pseudomonas aeruginosa, 128 µg/mL (≈ 294 µM); against Enterococcus faecalis, 256 µg/mL (≈ 588 µM); in the experiment on Staphylococcus aureus, 64 µg/mL (≈ 147 µM). The values for the MIC (in experiment [1]; in the experiment on Bacillus cereus) were 64 µg/mL (≈ 147 µM) and 128 µg/mL (≈ 294 µM), respectively.

As to `O=S(=O)(c1ccccc1)c1ccc(-c2nc3scc(-c4ccc(Br)cc4)n3n2)cc1`, the MIC with Acinetobacter baumannii amounted to 64 µg/mL (≈ 129 µM); in the experiment on Citrobacter freundii, 128 µg/mL (≈ 258 µM); in the experiment with Escherichia coli, 64 µg/mL (≈ 129 µM); in the experiment on Pseudomonas aeruginosa, 128 µg/mL (≈ 258 µM); against Enterococcus faecalis it was 256 µg/mL (≈ 516 µM); in the experiment on Staphylococcus aureus it was 128 µg/mL (≈ 258 µM). Besides, the MIC in experiment [1] was 64 µg/mL (≈ 129 µM); in the experiment on Bacillus cereus, 128 µg/mL (≈ 258 µM).

On to `O=C(CSc1nnc(-c2ccc(S(=O)(=O)c3ccc(Br)cc3)cc2)[nH]1)c1ccccc1`, for which the MIC against Acinetobacter baumannii turned out to be 64 µg/mL (≈ 124 µM); against Citrobacter freundii, 128 µg/mL (≈ 249 µM); against Escherichia coli it was 64 µg/mL (≈ 124 µM); with Pseudomonas aeruginosa, 128 µg/mL (≈ 249 µM); against Enterococcus faecalis it was 256 µg/mL (≈ 498 µM); in the experiment with Staphylococcus aureus, 128 µg/mL (≈ 249 µM). In addition, the MIC worked out at 64 µg/mL (≈ 124 µM) in experiment [1] and 128 µg/mL (≈ 249 µM) in the experiment on Bacillus cereus.

Consider `O=C(CSc1nnc(-c2ccc(S(=O)(=O)c3ccccc3)cc2)[nH]1)c1ccc(Br)cc1`, for which the minimum inhibitory concentration (MIC) in the experiment on Acinetobacter baumannii, with Citrobacter freundii, against Escherichia coli, with Pseudomonas aeruginosa, in the experiment with Enterococcus faecalis and in the experiment on Staphylococcus aureus was 512 µg/mL (≈ 995 µM) each time. Moreover, the MIC (in experiment [1]; against Bacillus cereus) was 512 µg/mL (≈ 995 µM) in each case.

`O=S(=O)(c1ccccc1)c1ccc(-c2nnc(S)[nH]2)cc1`: the MIC with Acinetobacter baumannii is 256 µg/mL (≈ 807 µM); in the experiment with Citrobacter freundii it was over 1020 µg/mL; in the experiment with Escherichia coli it was 512 µg/mL (≈ 1610 µM); in the experiment on Pseudomonas aeruginosa, over 1020 µg/mL; in the experiment with Enterococcus faecalis, over 1020 µg/mL; in the experiment on Staphylococcus aureus, 512 µg/mL (≈ 1610 µM). Also, the values for the MIC (in experiment [1]; with Bacillus cereus) were over 1020 µg/mL and 1020 µg/mL (≈ 3230 µM), respectively.

On to `O=S(=O)(c1ccc(Br)cc1)c1ccc(-c2nnc(S)[nH]2)cc1`, for which the MIC was found to be 64 µg/mL (≈ 161 µM) against Acinetobacter baumannii; 128 µg/mL (≈ 323 µM) against Citrobacter freundii; 64 µg/mL (≈ 161 µM) with Escherichia coli; 128 µg/mL (≈ 323 µM) with Pseudomonas aeruginosa; 256 µg/mL (≈ 646 µM) against Enterococcus faecalis; 64 µg/mL (≈ 161 µM) with Staphylococcus aureus. The MIC was found to be 256 µg/mL (≈ 646 µM) in experiment [1] and 64 µg/mL (≈ 161 µM) against Bacillus cereus.

For the molecule `O=C(CSc1nnc(-c2ccc(S(=O)(=O)c3ccc(Cl)cc3)cc2)[nH]1)c1ccccc1`, the MIC in the experiment on Acinetobacter baumannii was found to be 64 µg/mL (≈ 136 µM); against Citrobacter freundii it was 128 µg/mL (≈ 272 µM); in the experiment on Escherichia coli, 64 µg/mL (≈ 136 µM); in the experiment on Pseudomonas aeruginosa, 64 µg/mL (≈ 136 µM); in the experiment with Enterococcus faecalis it was 256 µg/mL (≈ 545 µM); in the experiment on Staphylococcus aureus, 64 µg/mL (≈ 136 µM). In addition, the MIC (in experiment [1]; against Bacillus cereus) was 64 µg/mL (≈ 136 µM) in each case.

Turning to `O=S(=O)(c1ccc(Br)cc1)c1ccc(-c2nc3scc(-c4ccc(Br)cc4)n3n2)cc1`, the MIC turned out to be 64 µg/mL (≈ 111 µM) in the experiment with Acinetobacter baumannii; 128 µg/mL (≈ 222 µM) with Citrobacter freundii; 64 µg/mL (≈ 111 µM) in the experiment with Escherichia coli; 128 µg/mL (≈ 222 µM) against Pseudomonas aeruginosa; 256 µg/mL (≈ 445 µM) against Enterococcus faecalis; 128 µg/mL (≈ 222 µM) in the experiment on Staphylococcus aureus. Also, the MIC came to 64 µg/mL (≈ 111 µM) in experiment [1] and 256 µg/mL (≈ 445 µM) in the experiment with Bacillus cereus.

As for `O=S(=O)(c1ccc(Br)cc1)c1ccc(-c2nc3scc(-c4ccccc4)n3n2)cc1`, the MIC with Acinetobacter baumannii came out at 64 µg/mL (≈ 129 µM); in the experiment with Citrobacter freundii, 128 µg/mL (≈ 258 µM); with Escherichia coli, 64 µg/mL (≈ 129 µM); with Pseudomonas aeruginosa, 128 µg/mL (≈ 258 µM); in the experiment on Enterococcus faecalis, 256 µg/mL (≈ 516 µM); in the experiment with Staphylococcus aureus, 128 µg/mL (≈ 258 µM). Also, the MIC in experiment [1] was 64 µg/mL (≈ 129 µM); in the experiment on Bacillus cereus, 256 µg/mL (≈ 516 µM).

The term MIC denotes the least concentration at which growth counts as inhibited. A low value points to greater potency.
